Source: ChEMBL document CHEMBL4513216, “Probing the Open Global Health Chemical Diversity Library for Multistage-Active Starting Points for Next-Generation Antimalarials” (ACS Infect Dis, 2020)

Test: Toxicity liver stage against HepG2, at 10uM
Format: cell-based
Parameters: test concentration 10 uM, cell line HepG2-A16-CD81EGFP
Details: human, HepG2-A16-CD81EGFP cells; read-out: INHIBITION
Method in brief: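 Uninfected HepG2-A16-CD81EGFP cells, 3 × 10^3 per well, 1536-well, plated on prespotted compound at 10 μM final, parasite-free screening media added to match infected plates; puromycin 10 μM positive, DMSO 0.5% negative; run in parallel with 48 h PbLuc assay at 37 °C, 5% CO2; viability by CellTiter-Glo luminescence, normalized to controls.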

Row | SMILES | cytotoxicity at 10 µM
1 | CCc1ccc(C2CC(=O)Nc3c2c(=O)n(C)c2ncnn32)cc1 (stereo unspecified) | 8.16%
2 | N#Cc1ncn(CCC(=O)Nc2ccc(Cl)cc2F)n1 | -8.94%
3 | CN1CCN2C(=O)N(C3CCCCC3)C[C@H]2C1 | -3.1%
4 | O=C(CCC(=O)Nc1nnc(C(F)(F)F)s1)NCC1CCCO1 (stereo unspecified) | 4.65%
5 | CCOC(=O)C1CC2(CCCC2)N2CCC(=O)N12 (stereo unspecified) | 1.53%
6 | O=C(C1CC1)N(Cc1ccc2cc[nH]c2c1)C1CC1 | -2.98%
7 | Cc1nnc(SCC(=O)c2cc3c(cc2Cl)NC(=O)C3)o1 | -5.28%
8 | Cc1cc(C)n(-c2cccc(C(=O)Nc3n[nH]c(C4CCCO4)n3)c2)n1 (stereo unspecified) | -4.44%
9 | COc1ccccc1C(O)Cn1cc(C(=O)NCc2ccco2)nn1 (stereo unspecified) | -6.03%
10 | O=C1COC2(CCN(C(=O)c3ccoc3)CC2)CN1Cc1cccnc1 | 5.29%
11 | CN(CC1CC1)c1ccc2ccc(C(=O)NC3CCCCC3)cn12 | -0.567%
12 | N#CCC(=O)NCc1nnc2n1CCN(Cc1cccs1)C2 | -136%
13 | O=C1NCC[C@]12CN(Cc1ccco1)C[C@H]2c1ccccc1 | -139%
14 | Cc1ccc(NC(=O)Cc2cnc3n(C)c(=O)[nH]c(=O)n23)cc1 | 8.24%
15 | COc1ccc(C)cc1S(=O)(=O)NCC(c1cccn1C)N(C)C (stereo unspecified) | -11.9%
16 | O=S(=O)(c1cccnc1)N1CCN(CCn2ccnc2)CC1 | -31.2%
17 | CC(C)CCNC(=O)c1sccc1N(C)S(=O)(=O)c1ccccc1 | 9.33%
18 | CN1CC2(COCCN(C(=O)c3ccco3)C2)OCC1=O (stereo unspecified) | 2.33%
19 | O=C(c1cnccn1)N1CCN2C[C@H](OCc3ccccn3)C[C@H]2C1 | -0.746%
20 | CCN1Cc2c(C(=O)NCC3CC3)ncn2-c2ccccc2S1(=O)=O | -12.2%
21 | O=C1CCC2(CCN(c3ncc(F)cn3)CC2)N1CCN1CCCC1 | 10.5%
22 | COc1cccc(NC(=O)C(C)Cn2cc(Cl)cn2)c1 (stereo unspecified) | -1.47%
23 | O=C(O)c1ccn(COc2c(Cl)cccc2Cl)n1 | 8.71%

Row | SMILES | cytotoxicity at 10 µM
24 | O=C1CCC(=O)c2oc3ccc(Br)cc3c2N1 | 2.44%
25 | Brc1ccc2[nH]c3c(c2c1)CCCC3c1nn[nH]n1 (stereo unspecified) | 4.49%
26 | CC(=O)N[C@@H]1CN(C(=O)c2cccc(C)c2)C[C@H]1O | -2.48%
27 | Cc1c(S(=O)(=O)N2CCCC2c2nnc(-c3ccsc3)o2)cnn1C (stereo unspecified) | 3.04%
28 | Cc1cnc(-c2nc(NC3CC3)ncc2-c2onc(C)c2C)cn1 | -27.9%
29 | Cn1nccc1C(=O)N1CCOC(Cc2ccc(Cl)cc2)C1 (stereo unspecified) | -26%
30 | CCOCC(=O)N1C[C@@H]2CC[C@H](Oc3ccccc3)[C@@H]2C1 | -16.1%
31 | Cc1nc(Nc2cnccn2)cc(C2CCCN(C(C)C)C2)n1 (stereo unspecified) | -9.03%
32 | O=S(=O)(c1ccc2c(c1)CCC2)N1CCCC(Cn2cncn2)C1 (stereo unspecified) | 4.19%
33 | CC(SCCC(=O)NC(N)=O)c1ccccc1F (stereo unspecified) | 5.87%
34 | O=C(CCNC(=O)C1=Cc2ccccc2OC1)NCc1ccncc1 | 5.6%
35 | C[S+]([O-])CCNC(=O)N1CCN(c2cc(F)ccc2F)CC1 (stereo unspecified) | -13.4%
36 | CC1COCCN1C(=O)Cc1cc(Cl)c2c(c1)OCCCO2 (stereo unspecified) | -1.43%
37 | CCc1[nH]nc(NC(=O)c2cc[nH]n2)c1C | -3.98%
38 | O=S(=O)(Cc1ccccc1)c1nnc(N2CCOCC2)s1 | -4.65%
39 | Cc1oncc1NS(=O)(=O)c1c[nH]c2ncccc12 | -7.49%
40 | CS(=O)(=O)N1CCC(Oc2ccc(C#N)cc2)CC1 | -8.97%
41 | O=C(CN1CCN(c2ccnc3c(F)ccc(F)c23)CC1)N1CCCC1 | 17.4%
42 | O=C(CCc1cccnc1)Nc1ccc(OCC2CCOCC2)cc1 | -6.01%
43 | CCOCC(=O)N(Cc1ccco1)c1ccc(OC)c(F)c1 | -2.75%
44 | COc1cc(CSc2nnc(N)n2C2CC2)ccc1SC | -6.09%
45 | COc1ccc(C(=O)NCCN(C)C)c(I)c1 | -1.93%
46 | Cc1ccc(Cc2sc(NC(=O)C(C)S(C)(=O)=O)nc2C)cc1 (stereo unspecified) | 13.1%

Row | SMILES | cytotoxicity at 10 µM
47 | CC(C(=O)N1CCc2sccc2C1)N1CCC(N2CCCC2)CC1 (stereo unspecified) | 10.9%
48 | CCc1nccn1CC(=O)Nc1cccc(C(=O)N(C)C)c1 | -6.77%
49 | Cc1noc(C)c1CNS(=O)(=O)N(C)Cc1ccc(Cl)cc1 | 11.2%
50 | NC(=O)NC(=O)CNc1cccc(C(=O)c2ccccc2)c1 | 7.95%
51 | CC(C)c1noc(CS(=O)(=O)CC(=O)NCC(F)(F)F)n1 | 7.62%
52 | CCc1ccc(C(=O)NC2CCN(c3cnn(C)c3)C2=O)o1 (stereo unspecified) | -6.13%
53 | Cc1ccc(C(=O)N2CCN(CCCSCC#N)CC2)o1 | -11.1%
54 | CCN(C(c1cccnc1)c1ccc2c(c1)CCO2)S(C)(=O)=O (stereo unspecified) | -8.28%
55 | Cc1cnn(CC2CCCN2C(=O)CCc2c(C)noc2Cl)c1 (stereo unspecified) | -8.31%
56 | Cc1cccc(CNCc2c(C(C)C)nn(C)c2N2CCOCC2)n1 | -9.4%
57 | O=C(c1ncccn1)N1C[C@H]2CCC[C@@]2(COCC2CCOCC2)C1 | -1.11%
58 | CC(CN1CCC(CCO)CC1)n1cnc2ccccc21 (stereo unspecified) | 5.34%
59 | CCc1cccc(NC(=O)CCN2CC=C(c3cnn(C)c3)CC2)c1 | 1.2%
60 | COc1cccc(CC(C)NCC(=O)Nc2ccccc2C)c1 (stereo unspecified) | -1.62%
61 | COc1ncccc1CN1CCN(c2noc(C(C)C)n2)CC1 | 10.5%
62 | N[C@@H]1CC[C@H](C(=O)NCc2ccc3nonc3c2)C1 | -5.35%
63 | CCC(C(=O)NCC1=CCCN(C)C1)c1ccccc1 (stereo unspecified) | -2.65%
64 | O=C(N1CCOCC(O)C1)C1(c2ccc(Cl)cc2)CCC1 (stereo unspecified) | -4.24%
65 | CN(Cc1cnc(C(C)(C)C)nc1)Cc1nc2ccc(F)cc2[nH]1 | -12.3%
66 | CCCN1CCCn2nc(CNC(=O)CC(C)n3ccnc3C)cc2C1 (stereo unspecified) | -9.4%
67 | COCCN1CCN(C(=O)c2cc(C(C)C)on2)[C@H]2CS(=O)(=O)C[C@H]21 | -12%
68 | C[C@@H]1CN(C2(C(=O)N3CCCCCC3)Cc3ccccc3C2)C[C@H](C)O1 | -2.04%
69 | Cc1ccccc1Oc1ncccc1CNS(C)(=O)=O | -22.1%

Row | SMILES | cytotoxicity at 10 µM
70 | Cc1ccc(C)c(C(C(=O)O)N2CCCN(Cc3ccccn3)CC2)c1 (stereo unspecified) | -15.6%
71 | c1cn(Cc2nnc(C3CCN(c4nccs4)CC3)n2C2CC2)cn1 | -7.6%
72 | Cc1ccc(F)cc1C(=O)N1C[C@@H](CN2CCOCC2)[C@@H](CO)C1 | -6.2%
73 | CN1N=C(C(=O)N2CCCC(CCc3c(F)cccc3F)C2)CCC1=O (stereo unspecified) | -7.41%
74 | CCC(=O)N1CCC(O)(c2ncc(OC)nc2OC)CC1 | 3.03%
75 | c1ccc(Cc2noc(CN3CCc4c(ncn4C4CC4)C3)n2)cc1 | 2.1%
76 | N#Cc1cccc(OCCN2CCOC(Cn3cccn3)C2)c1 (stereo unspecified) | -1.3%
77 | Cc1ccc(-c2nc(CNC3CCc4ncnn4C3)no2)cc1 (stereo unspecified) | -1.43%
78 | O=C(CCNc1ncccn1)N1CCC(Nc2cccnn2)CC1 | -12.9%
79 | Cc1cnn(-c2ccc(C(=O)N3CCCC(n4ccnc4C)C3)cc2)c1 (stereo unspecified) | -9.99%
80 | CC(=O)N(Cc1ncc(C(C)C)o1)C1CCN(Cc2ccno2)C1 (stereo unspecified) | -11.1%
81 | Cc1ccc(CCNC(=O)Nc2cc(C(F)(F)F)c[nH]c2=O)o1 | -11.9%
82 | Cc1nc2n(n1)CC(NCc1nc(-c3ccccn3)no1)CC2 (stereo unspecified) | -12.4%
83 | O=C(c1ccc2c(c1)COC2)N1CCCC(n2cncn2)C1 (stereo unspecified) | -20.6%
84 | Cc1ccc(N2CCCN(C(=O)CC3C=CCC3)CC2)nn1 (stereo unspecified) | -9.2%
85 | Cc1csc(NC(=O)CN2CCCC(Cn3nc(C)nc3C)C2)n1 (stereo unspecified) | -3.95%
86 | CC(C)(C)c1cccc(OCC(=O)NS(=O)(=O)c2cccnc2)c1 | -12.5%
87 | Cn1cc(Cl)cc1C(=O)N1CCCN(Cc2nccn2C)CC1 | -6.04%
88 | Cc1cc(NC(=O)CN2CCc3cnc(C(C)C)nc3C2)on1 | -12.1%
89 | Cn1c(CNCC2CCCN2c2cccnn2)nc2ccccc21 (stereo unspecified) | -18.2%
90 | CN(C)c1ccc(C(=O)N2CCCC(n3cncn3)C2)nn1 (stereo unspecified) | 0.47%
91 | COc1cc(Cl)ccc1CNC(=O)N1CCC(n2cncn2)CC1 | -0.861%
92 | CN1CCC/C1=N\S(=O)(=O)c1ccc(NC(=O)c2ccc(Cl)s2)cc1 | 1.55%

Row | SMILES | cytotoxicity at 10 µM
93 | Cc1cc(N2CCC(C(=O)NC3CC3)CC2)nc(-c2ccncc2)n1 | -17%
94 | Cc1nc(CNC(=O)Cn2nc(-c3ccc(F)cc3)oc2=O)cs1 | 1.12%
95 | CCOc1ccnc(N2CCN(C(=O)c3cccnc3O)CC2)n1 | -6.51%
96 | CC(=O)Nc1nc(C(=O)N2CCCC2c2noc(C)n2)cs1 (stereo unspecified) | -9.55%
97 | O=C(c1cnc(-c2cccs2)s1)N1CCCC(n2cccn2)C1 (stereo unspecified) | -10.8%
98 | O=S(=O)(NCCN1CCCCC1Cn1cncn1)c1ccccc1 (stereo unspecified) | -9.12%
99 | CC(NC(=O)NCCOc1ccc(F)c(F)c1)c1nncn1C (stereo unspecified) | -0.192%
100 | O=C1CC2(CCCNC2)C(=O)N1Cc1cccc(F)c1 (stereo unspecified) | 3.56%
101 | Cn1cc(CN2CCOC(c3cccc(-c4cncnc4)n3)C2)cn1 (stereo unspecified) | 4.74%
102 | COc1cc(N2CCC3(CC2)CC(N2CCOCC2)C3)ncn1 | -6.81%
103 | CCn1nnc2c1C(COC)CN(Cc1cccs1)C2 (stereo unspecified) | -16.5%
104 | CNC(=O)CC1CC2(CCN(Cc3nccs3)CC2)c2ccccc21 (stereo unspecified) | -15%
105 | CCCS(=O)(=O)N1CCC2(CC1)CN(c1ccccn1)CCO2 | 6.66%
106 | COCCN1C[C@@H]2CN(Cc3ccc(F)cc3)C[C@@H]2C1=O | -0.744%
107 | CCS(=O)(=O)N1CCO[C@H]2[C@H](OCCCn3cccn3)CC[C@@H]21 | -5.04%
108 | CNC(=O)[C@@H](C1CCCCC1)N1CCC[C@H]1C(=O)NCCN1CCCC1 | -4.31%
109 | CS(=O)(=O)N1CCOCC2(CN(Cc3ccsc3)CCO2)C1 (stereo unspecified) | -11.7%
110 | O=C1CCC2(CCCN(C(=O)Cc3cccnc3)C2)N1 (stereo unspecified) | 6.88%
111 | O=C(c1cccc(Cl)c1)N1CCCC2(CCCNC2)C1 (stereo unspecified) | -152%
